# Calls of active or inactive are those of the source. The calls are words filed in the database; no cut-off is given here.
# Tests used:
# Escherichia coli [1] = experiment: Induction of Escherichia coli DNA gyrase-mediated Escherichia coli pBR322 DNA cleavage assessed as ratio of drug-induced DNA cleavage to spontaneous DNA cleavage at 50 uM after 10 mins by gel electrophoresis
# Outline: (§1)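 Quinolone sensitivity is the ratio of specific cleavage activity with 50 μM norfloxacin to the activity without it. Both come from the same pBR322 cleavage reaction: 37°C for 10 min with 1 mM ATP, then SDS/proteinase K trapping, with linear DNA resolved on ethidium-stained 1.2% agarose gels.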
# Escherichia coli [2] = experiment: Sensitivity ratio for induction of Escherichia coli DNA topoisomerase 4 over DNA gyrase-mediated negatively supercoiled Escherichia coli pBR322 DNA cleavage
# Escherichia coli [3] = experiment: Induction of Escherichia coli DNA gyrase-mediated negatively supercoiled Escherichia coli pBR322 DNA cleavage at 50 uM after 10 mins by gel electrophoresis
# Outline: (§2)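 Negatively supercoiled pBR322 (300 ng) incubated with titrated topoisomerase (tetramer amounts) in 50 mM Tris-HCl pH 8, 10 mM MgCl2, 10 mM DTT, 50 μg/ml BSA, 1 mM ATP, 5 μg/ml tRNA, 10 min at 37°C, with or without 50 μM norfloxacin. Trapped by 1% SDS, then EDTA/proteinase K, extracted, and run on 1.2% agarose with ethidium bromide; activity is linear DNA per enzyme amount.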
# [4] = target: T1, DNA gyrase (Staphylococcus aureus) (UniProt P0A0K8+P20831); experiment: Induction of Staphylococcus aureus DNA gyrase-mediated Escherichia coli pBR322 DNA cleavage assessed as ratio of drug-induced DNA cleavage to spontaneous DNA cleavage at 50 uM after 10 mins by gel electrophoresis; assay type: protein-complex assay; outline: as §1
# Escherichia coli [5] = experiment: Induction of Escherichia coli DNA topoisomerase 4-mediated Escherichia coli pBR322 DNA cleavage assessed as ratio of drug-induced DNA cleavage to spontaneous DNA cleavage at 50 uM after 10 mins by gel electrophoresis; outline: as §1
# Staphylococcus aureus [6] = experiment: Induction of Staphylococcus aureus DNA topoisomerase 4-mediated Escherichia coli pBR322 DNA cleavage assessed as ratio of drug-induced DNA cleavage to spontaneous DNA cleavage at 50 uM after 10 mins by gel electrophoresis; outline: as §1
# [7] = target: T1, DNA gyrase (Staphylococcus aureus); experiment: Induction of Staphylococcus aureus DNA gyrase-mediated negatively supercoiled Escherichia coli pBR322 DNA cleavage at 50 uM after 10 mins by gel electrophoresis; assay type: protein-complex assay; outline: as §2
# Escherichia coli [8] = experiment: Induction of Escherichia coli DNA topoisomerase 4-mediated negatively supercoiled Escherichia coli pBR322 DNA cleavage at 50 uM after 10 mins by gel electrophoresis; outline: as §2
# [9] = system: T2, DNA topoisomerase 4 subunit A (Escherichia coli K-12), P0AFI2 [S80L]; experiment: Induction of Staphylococcus aureus DNA topoisomerase 4 ParC S80L mutant-mediated Escherichia coli pBR322 DNA cleavage assessed as ratio of drug-induced DNA cleavage to spontaneous DNA cleavage at 50 uM after 10 mins by gel electrophoresis
# T2 sequence (whole entry): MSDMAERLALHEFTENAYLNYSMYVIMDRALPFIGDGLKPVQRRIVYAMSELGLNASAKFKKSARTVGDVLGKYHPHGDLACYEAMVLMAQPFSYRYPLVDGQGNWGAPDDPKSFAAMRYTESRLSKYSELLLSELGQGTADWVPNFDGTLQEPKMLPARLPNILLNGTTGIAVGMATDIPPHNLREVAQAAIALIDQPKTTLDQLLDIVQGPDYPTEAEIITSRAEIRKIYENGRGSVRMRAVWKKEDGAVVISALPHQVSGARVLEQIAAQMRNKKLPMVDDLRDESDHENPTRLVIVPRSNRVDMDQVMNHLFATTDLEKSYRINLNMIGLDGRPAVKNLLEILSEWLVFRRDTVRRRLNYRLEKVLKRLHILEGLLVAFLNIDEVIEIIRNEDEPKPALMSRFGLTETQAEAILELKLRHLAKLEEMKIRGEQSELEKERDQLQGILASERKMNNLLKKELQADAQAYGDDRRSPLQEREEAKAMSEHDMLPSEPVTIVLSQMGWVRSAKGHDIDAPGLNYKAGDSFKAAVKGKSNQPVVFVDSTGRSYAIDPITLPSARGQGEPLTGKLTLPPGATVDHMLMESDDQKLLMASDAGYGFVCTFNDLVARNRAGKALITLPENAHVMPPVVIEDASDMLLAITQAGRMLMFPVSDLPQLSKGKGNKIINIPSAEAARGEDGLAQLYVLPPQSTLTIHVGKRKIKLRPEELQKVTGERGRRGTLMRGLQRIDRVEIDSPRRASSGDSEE
# Staphylococcus aureus [10] = experiment: Induction of Staphylococcus aureus DNA topoisomerase 4-mediated negatively supercoiled Escherichia coli pBR322 DNA cleavage at 50 uM after 10 mins by gel electrophoresis; outline: as §2
# Staphylococcus aureus [11] = experiment: Sensitivity ratio for induction of Staphylococcus aureus DNA topoisomerase 4 over DNA gyrase-mediated negatively supercoiled Escherichia coli pBR322 DNA cleavage
# Staphylococcus aureus [12] = experiment: Induction of Staphylococcus aureus DNA topoisomerase 4-mediated negatively supercoiled Escherichia coli pBR322 DNA cleavage assessed as amount of linear DNA generated per unit amount of enzyme at 50 uM after 10 mins by gel electrophoresis; outline: as §2
# [13] = target: DNA gyrase (Escherichia coli) (UniProt P0AES6+P0AES4); experiment: Induction of Escherichia coli DNA gyrase-mediated negatively supercoiled Escherichia coli pBR322 DNA cleavage assessed as amount of linear DNA generated per unit amount of enzyme at 50 uM after 10 mins by gel electrophoresis; assay type: protein-complex assay; outline: as §2
# Escherichia coli [14] = experiment: Induction of Escherichia coli DNA topoisomerase 4 ParC […] mutant-mediated negatively supercoiled Escherichia coli pBR322 DNA cleavage assessed as amount of linear DNA generated per unit amount of enzyme at 50 uM after 10 mins by gel electrophoresis; outline: as §2
# [15] = system: T2, DNA topoisomerase 4 subunit A (Escherichia coli K-12), P0AFI2 [S80L]; experiment: (§3) Induction of Escherichia coli DNA topoisomerase 4-mediated negatively supercoiled Escherichia coli pBR322 DNA cleavage assessed as amount of linear DNA generated per unit amount of enzyme at 50 uM after 10 mins by gel electrophoresis; outline: as §2
# Escherichia coli [16] = experiment: as §3; outline: as §2
# T1 sequence (P0A0K8 2-644 limits assumed): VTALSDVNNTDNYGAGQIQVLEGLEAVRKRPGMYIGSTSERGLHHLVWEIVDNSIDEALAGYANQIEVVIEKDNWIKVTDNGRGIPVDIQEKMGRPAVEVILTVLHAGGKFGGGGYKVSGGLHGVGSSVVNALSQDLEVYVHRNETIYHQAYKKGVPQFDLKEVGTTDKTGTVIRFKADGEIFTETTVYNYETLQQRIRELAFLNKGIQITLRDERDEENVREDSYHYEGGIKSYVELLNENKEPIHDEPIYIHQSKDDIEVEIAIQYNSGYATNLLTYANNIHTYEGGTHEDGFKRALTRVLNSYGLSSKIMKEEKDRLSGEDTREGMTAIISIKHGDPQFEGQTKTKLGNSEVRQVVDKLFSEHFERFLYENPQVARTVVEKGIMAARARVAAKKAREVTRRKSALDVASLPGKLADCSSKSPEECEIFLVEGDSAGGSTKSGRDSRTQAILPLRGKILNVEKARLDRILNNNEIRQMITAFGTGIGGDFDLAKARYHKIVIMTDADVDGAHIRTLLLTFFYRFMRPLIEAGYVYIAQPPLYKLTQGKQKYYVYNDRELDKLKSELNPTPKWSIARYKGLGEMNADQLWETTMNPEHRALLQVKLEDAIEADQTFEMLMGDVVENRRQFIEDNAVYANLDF
# T1 sequence (P20831 whole entry partner): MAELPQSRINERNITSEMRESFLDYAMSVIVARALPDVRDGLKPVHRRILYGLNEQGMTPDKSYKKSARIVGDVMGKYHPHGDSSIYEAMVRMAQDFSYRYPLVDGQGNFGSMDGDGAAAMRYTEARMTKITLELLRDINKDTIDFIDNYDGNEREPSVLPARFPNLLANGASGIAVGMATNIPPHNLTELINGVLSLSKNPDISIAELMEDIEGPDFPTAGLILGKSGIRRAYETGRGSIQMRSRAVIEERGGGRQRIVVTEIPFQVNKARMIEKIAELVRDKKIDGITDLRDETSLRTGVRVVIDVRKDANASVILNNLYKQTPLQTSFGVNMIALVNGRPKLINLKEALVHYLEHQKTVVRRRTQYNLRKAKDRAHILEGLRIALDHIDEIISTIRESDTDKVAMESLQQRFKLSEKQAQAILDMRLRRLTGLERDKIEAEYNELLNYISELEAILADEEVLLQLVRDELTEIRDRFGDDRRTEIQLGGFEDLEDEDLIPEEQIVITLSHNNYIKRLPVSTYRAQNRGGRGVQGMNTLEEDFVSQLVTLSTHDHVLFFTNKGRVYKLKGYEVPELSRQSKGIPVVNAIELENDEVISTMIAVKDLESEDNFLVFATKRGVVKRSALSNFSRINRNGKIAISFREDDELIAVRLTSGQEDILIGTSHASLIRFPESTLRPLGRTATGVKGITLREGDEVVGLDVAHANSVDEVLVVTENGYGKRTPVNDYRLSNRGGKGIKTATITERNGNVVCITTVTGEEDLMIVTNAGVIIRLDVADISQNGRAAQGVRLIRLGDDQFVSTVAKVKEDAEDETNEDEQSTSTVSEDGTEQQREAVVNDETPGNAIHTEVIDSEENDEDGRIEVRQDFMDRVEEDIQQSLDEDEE
smiles,measurement,setting,value
CCn1cc(C(=O)O)c(=O)c2cc(F)c(N3CCNCC3)cc21,Ratio,Escherichia coli [1],68.4
same,Ratio,Escherichia coli [2],18
same,Activity,Escherichia coli [3],Active
same,Ratio,[4],10
same,Ratio,Escherichia coli [5],3.79
same,Ratio,Staphylococcus aureus [6],24.7
same,Activity,[7],Active
same,Activity,Escherichia coli [8],Active
same,Ratio,[9],1.96
same,Activity,Staphylococcus aureus [10],Active
same,Ratio,Staphylococcus aureus [11],2.5
same,Activity,Staphylococcus aureus [12],0.42 ng
same,Activity,[13],0.39 ng
same,Activity,Escherichia coli [14],0.17 ng
same,Activity,[15],0.49 ng
same,Activity,Escherichia coli [16],0.53 ng

# Source: ChEMBL document CHEMBL1154411, “Determination of the primary target of a quinolone drug and the effect of quinolone resistance-conferring mutations by measuring quinolone sensitivity based on its mode of action” (Antimicrob Agents Chemother, 2007)
